In article PMC6282584 (Chemmedchem, 2018):

How the values were obtained:
[1] = biological target: T1, PR (Oryctolagus cuniculus, UniProt P06186); assay: Endometrial transformation in rabbits; assay type: in vivo, rabbit; conditions: p.o., with progesterone, McPhail index 1 or 1.5
T1 sequence (P06186 1-930): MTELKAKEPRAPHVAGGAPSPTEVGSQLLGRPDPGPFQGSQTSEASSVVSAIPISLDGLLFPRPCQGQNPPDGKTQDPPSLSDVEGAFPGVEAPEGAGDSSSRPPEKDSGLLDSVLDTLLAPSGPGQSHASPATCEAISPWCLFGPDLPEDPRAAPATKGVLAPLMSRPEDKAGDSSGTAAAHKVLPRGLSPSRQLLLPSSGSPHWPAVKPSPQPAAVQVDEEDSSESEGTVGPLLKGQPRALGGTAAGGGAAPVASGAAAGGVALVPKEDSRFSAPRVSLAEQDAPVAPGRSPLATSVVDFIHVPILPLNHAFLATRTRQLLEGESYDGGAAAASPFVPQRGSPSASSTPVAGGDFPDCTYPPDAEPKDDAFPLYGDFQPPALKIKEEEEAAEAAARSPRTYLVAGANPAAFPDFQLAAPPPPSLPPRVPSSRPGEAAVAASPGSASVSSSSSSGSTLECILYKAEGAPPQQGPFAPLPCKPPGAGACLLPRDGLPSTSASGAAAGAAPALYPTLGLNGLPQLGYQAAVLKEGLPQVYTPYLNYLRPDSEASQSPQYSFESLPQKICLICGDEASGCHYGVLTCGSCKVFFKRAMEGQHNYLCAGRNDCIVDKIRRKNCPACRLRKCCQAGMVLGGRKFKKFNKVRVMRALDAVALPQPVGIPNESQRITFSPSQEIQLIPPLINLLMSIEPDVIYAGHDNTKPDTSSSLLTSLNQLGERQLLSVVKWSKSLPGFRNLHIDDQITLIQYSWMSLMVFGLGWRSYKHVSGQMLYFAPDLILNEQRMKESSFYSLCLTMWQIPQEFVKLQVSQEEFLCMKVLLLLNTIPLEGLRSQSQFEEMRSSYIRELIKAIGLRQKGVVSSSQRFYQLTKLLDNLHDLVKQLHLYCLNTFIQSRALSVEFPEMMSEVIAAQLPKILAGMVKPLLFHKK
Method in brief: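 Juvenile New Zealand white rabbits (35–42 days old, 900–1300 g) were primed with 17β-estradiol, […] s.c., on Days 1–4. For the antagonist test, animals were randomized (n=4) on Days 7–10 to 0.2 mg kg−1 day−1 progesterone s.c. plus test compound p.o. Autopsy was on Day 11. Glandular differentiation was scored by light microscopy as McPhail index 1–4. Full efficacy meant every animal in the group scored 1 or 1.5.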

[2] = biological target: T2, PR (Rattus norvegicus, UniProt Q63449); assay: Termination of early pregnancy in rats; assay type: in vivo; conditions: p.o., n=6
T2 sequence (Q63449 1-923): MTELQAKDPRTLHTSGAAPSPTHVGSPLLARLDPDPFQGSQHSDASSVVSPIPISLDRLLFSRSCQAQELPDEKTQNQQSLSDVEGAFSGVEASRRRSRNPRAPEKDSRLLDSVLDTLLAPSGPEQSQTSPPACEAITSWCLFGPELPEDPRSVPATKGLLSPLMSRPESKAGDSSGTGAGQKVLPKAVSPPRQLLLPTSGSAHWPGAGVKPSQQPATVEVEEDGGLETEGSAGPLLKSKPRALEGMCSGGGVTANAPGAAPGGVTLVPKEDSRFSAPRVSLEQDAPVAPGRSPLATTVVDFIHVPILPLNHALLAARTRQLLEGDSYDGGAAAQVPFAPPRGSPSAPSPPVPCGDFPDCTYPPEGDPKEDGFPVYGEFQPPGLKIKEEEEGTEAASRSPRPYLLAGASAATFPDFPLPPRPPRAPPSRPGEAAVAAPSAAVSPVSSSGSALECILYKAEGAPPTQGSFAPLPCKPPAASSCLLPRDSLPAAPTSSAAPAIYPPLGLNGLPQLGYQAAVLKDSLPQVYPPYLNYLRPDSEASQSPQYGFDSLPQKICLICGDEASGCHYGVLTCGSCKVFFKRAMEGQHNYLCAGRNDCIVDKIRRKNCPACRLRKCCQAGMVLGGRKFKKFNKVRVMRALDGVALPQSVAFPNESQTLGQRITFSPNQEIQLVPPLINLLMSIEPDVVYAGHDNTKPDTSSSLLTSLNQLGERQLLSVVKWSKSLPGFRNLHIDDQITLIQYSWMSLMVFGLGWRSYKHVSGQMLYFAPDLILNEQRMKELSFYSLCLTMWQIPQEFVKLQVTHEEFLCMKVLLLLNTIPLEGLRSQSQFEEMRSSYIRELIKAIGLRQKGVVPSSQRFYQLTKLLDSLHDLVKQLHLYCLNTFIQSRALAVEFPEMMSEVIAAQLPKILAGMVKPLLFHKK
Method in brief: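 Wistar rats (100–230 g) were randomized on Days 5–7 post-coitum (n=6 per group). They received test compound at several doses s.c. or p.o., or vehicle (benzyl benzoate/castor oil 1+4 v/v, or 85 mg polyoxyethylene-(50)-stearate in 100 mL 0.9 % NaCl). Autopsy was on Day 9. Full efficacy meant all animals lacked implantation sites or had only regressed or hemorrhagic sites.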

[3] = Determination of lonaprisan and its metabolites in human serum; assay type: in vivo; conditions: single oral 200 mg lonaprisan
Method in brief: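 Serum was sampled from volunteers after a single oral dose of the parent steroid. Concentration–time profiles of the parent and three metabolites were measured by LC–MS/MS with external calibration against authentic reference compounds. PK parameters were then calculated. Each metabolite AUC(0–∞) was expressed as % of parent AUC and as a share of the summed AUC of drug-related compounds.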

Structure (SMILES): CC(=O)c1ccc([C@H]2C[C@@]3(C)[C@@H](CC[C@@]3(O)C(F)(F)C(F)(F)F)[C@@H]3CCC4=CC(=O)CCC4=C32)cc1 [lonaprisan]
- Dose of full efficacy, endometrial transformation in rabbits [1]: 1.0 mg/kg
- Dose of full efficacy, termination of early pregnancy in rats [2]: 0.5 mg/kg
- Relative contribution to sum of AUC of drug-related compounds [3]: 6%
